Experimental data published in ChEMBL document CHEMBL2010692, “Inhibitory effect of novel S,N-bisphosphonates on some carcinoma cell lines, osteoarthritis, and chronic inflammation” (Eur J Med Chem, 2012).
pIC50: −log10 of the molar value.

Assays:
Rattus norvegicus [1] = experiment: Antiarthritic activity in complete Freund's adjuvant-induced rat arthritis model assessed as reduction of paw volume in injected paw at 50 mg/kg, sc qd for 28 days; type: functional; settings: 672 h, route subcutaneous
Summary of the method: (§1)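 Rat adjuvant-induced polyarthritis. Compounds were dissolved or suspended in sterile saline, sonicated as needed, brought to pH 7.0 with NaOH, and kept as frozen aliquots, fresh each dosing day. Dosing was sc once daily for 28 days, by body weight. The arthritic control group got vehicle sc. Injected and noninjected hindpaw volumes were measured on day 28 by mercury displacement plethysmography and expressed as % inhibition.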

Rattus norvegicus [2] = experiment: Antiarthritic activity in complete Freund's adjuvant-induced rat arthritis model assessed as reduction of paw volume in injected paw at 100 mg/kg, sc qd for 28 days; type: functional; settings: 672 h, route subcutaneous; summary of the method: as §1
Rattus norvegicus [3] = experiment: Antiarthritic activity in complete Freund's adjuvant-induced rat arthritis model assessed as reduction of paw volume in non-injected paw at 50 mg/kg, sc qd for 28 days; type: functional; settings: 672 h, route subcutaneous; summary of the method: as §1
Rattus norvegicus [4] = experiment: Antiarthritic activity in complete Freund's adjuvant-induced rat arthritis model assessed as reduction of paw volume in non-injected paw at 100 mg/kg, sc qd for 28 days; type: functional; settings: 672 h, route subcutaneous; summary of the method: as §1
Mus musculus [5] = experiment: Antiinflammatory activity in methylated bovine serum albumin sensitized delayed-type hypersensitivity granuloma mouse model assessed as reduction of granuloma dry weight at 100 mg/kg, sc qd for 9 days; type: functional; settings: 216 h, route subcutaneous
Summary of the method: (§2)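 Groups of 10 female mice (25 g) were sensitized sc over the inguinal lymph node with mBSA emulsion in saline, Freund's incomplete adjuvant and dextran. Three weeks later, two 6-mm hydroxyapatite discs soaked in mBSA (30 mg/mL saline) were implanted sc in the dorsum. Compounds at pH 7.4 were given sc into the scruff at 0.1 mL/10 g, daily from implantation to day 9. Granuloma wet and dry weights were recorded as % inhibition.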

Mus musculus [6] = experiment: Antiinflammatory activity in methylated bovine serum albumin sensitized delayed-type hypersensitivity granuloma mouse model assessed as reduction of granuloma dry weight at 50 mg/kg, sc qd for 9 days; type: functional; settings: 216 h, route subcutaneous; summary of the method: as §2
Mus musculus [7] = experiment: Antiinflammatory activity in methylated bovine serum albumin sensitized delayed-type hypersensitivity granuloma mouse model assessed as reduction of granuloma wet weight at 100 mg/kg, sc qd for 9 days; type: functional; settings: 216 h, route subcutaneous; summary of the method: as §2
Mus musculus [8] = experiment: Antiinflammatory activity in methylated bovine serum albumin sensitized delayed-type hypersensitivity granuloma mouse model assessed as reduction of granuloma wet weight at 50 mg/kg, sc qd for 9 days; type: functional; settings: 216 h, route subcutaneous; summary of the method: as §2
Rattus norvegicus [9] = experiment: Antiarthritic activity in complete Freund's adjuvant-induced rat arthritis model assessed as reduction of paw volume in injected paw at 30 mg/kg, sc qd for 28 days; type: functional; settings: 672 h, route subcutaneous; summary of the method: as §1
Rattus norvegicus [10] = experiment: Antiarthritic activity in complete Freund's adjuvant-induced rat arthritis model assessed as reduction of paw volume in injected paw at 20 mg/kg, sc qd for 28 days; type: functional; settings: 672 h, route subcutaneous; summary of the method: as §1
Rattus norvegicus [11] = experiment: Antiarthritic activity in complete Freund's adjuvant-induced rat arthritis model assessed as reduction of paw volume in injected paw at 10 mg/kg, sc qd for 28 days; type: functional; settings: 672 h, route subcutaneous; summary of the method: as §1
Rattus norvegicus [12] = experiment: Antiarthritic activity in complete Freund's adjuvant-induced rat arthritis model assessed as reduction of paw volume in non-injected paw at 30 mg/kg, sc qd for 28 days; type: functional; settings: 672 h, route subcutaneous; summary of the method: as §1
Rattus norvegicus [13] = experiment: Antiarthritic activity in complete Freund's adjuvant-induced rat arthritis model assessed as reduction of paw volume in non-injected paw at 20 mg/kg, sc qd for 28 days; type: functional; settings: 672 h, route subcutaneous; summary of the method: as §1
Rattus norvegicus [14] = experiment: Antiarthritic activity in complete Freund's adjuvant-induced rat arthritis model assessed as reduction of paw volume in non-injected paw at 10 mg/kg, sc qd for 28 days; type: functional; settings: 672 h, route subcutaneous; summary of the method: as §1
Mus musculus [15] = experiment: Antiinflammatory activity in methylated bovine serum albumin sensitized delayed-type hypersensitivity granuloma mouse model assessed as reduction of granuloma dry weight at 60 mg/kg, sc qd for 9 days; type: functional; settings: 216 h, route subcutaneous; summary of the method: as §2
Mus musculus [16] = experiment: Antiinflammatory activity in methylated bovine serum albumin sensitized delayed-type hypersensitivity granuloma mouse model assessed as reduction of granuloma dry weight at 25 mg/kg, sc qd for 9 days; type: functional; settings: 216 h, route subcutaneous; summary of the method: as §2
Mus musculus [17] = experiment: Antiinflammatory activity in methylated bovine serum albumin sensitized delayed-type hypersensitivity granuloma mouse model assessed as reduction of granuloma wet weight at 60 mg/kg, sc qd for 9 days; type: functional; settings: 216 h, route subcutaneous; summary of the method: as §2
Mus musculus [18] = experiment: Antiinflammatory activity in methylated bovine serum albumin sensitized delayed-type hypersensitivity granuloma mouse model assessed as reduction of granuloma wet weight at 25 mg/kg, sc qd for 9 days; type: functional; settings: 216 h, route subcutaneous; summary of the method: as §2
Mus musculus [19] = experiment: Toxicity in albino mouse assessed as mortality at 500 to 1000 mg/kg, […] after 24 hrs; type: organism-based; set-up: dose 500-1000 mg/kg; settings: in vivo
Summary of the method: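 Albino mice (20-25 g) were split into 6 groups of 8. Compounds were given at 500, 750 and 1000 mg/kg; controls received buffer only. Toxic symptoms, mortality and postmortem findings were recorded 24 h after administration. LD50 was calculated by the Dm − Σ(z×d)/n formula.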

Mus musculus [20] = experiment: Toxicity in albino mouse assessed as toxic symptoms at 500 to 1000 mg/kg, ip after 24 hrs; settings: in vivo
MCF7 = experiment: Cytotoxicity against human MCF7 cells after 48 hrs by SRB assay; type: functional, cell-based; settings: MCF7, 48 h
Summary of the method: (§3)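 Cells were seeded at 10^4 per well and allowed to attach for 24 h. They were then exposed to four compound concentrations (5, 12.5, 25, 50), each in triplicate wells, for 48 h at 37 °C in 5% CO2. Cells were fixed and stained with sulforhodamine B, washed with acetic acid, and bound dye was recovered in Tris-EDTA pH 7.4 and read on a plate reader. IC50 was taken from survival curves using the triplicate means.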

HeLa = experiment: Cytotoxicity against human HeLa cells after 48 hrs by SRB assay; type: functional, cell-based; summary of the method: as §3
HepG2 = experiment: Cytotoxicity against human HepG2 cells after 48 hrs by SRB assay; type: functional, cell-based; settings: HepG2, 48 h; summary of the method: as §3
HCT-116 = experiment: Cytotoxicity against human HCT116 cells after 48 hrs by SRB assay; type: functional, cell-based; settings: HCT-116, 48 h; summary of the method: as §3

Compound | inhibition in vivo at 50 mg/kg (Rattus norvegicus [1]) [%] | inhibition in vivo at 100 mg/kg (Rattus norvegicus [2]) [%] | inhibition in vivo at 50 mg/kg (Rattus norvegicus [3]) [%] | inhibition in vivo at 100 mg/kg (Rattus norvegicus [4]) [%] | inhibition in vivo at 100 mg/kg (Mus musculus [5]) [%] | inhibition in vivo at 50 mg/kg (Mus musculus [6]) [%] | inhibition in vivo at 100 mg/kg (Mus musculus [7]) [%] | inhibition in vivo at 50 mg/kg (Mus musculus [8]) [%] | other results
O=P(O)(O)C1(P(=O)(O)O)C(=S)c2ccccc2N=C1C1CCCCC1 | < 5 | 16 | 8 | 14 | 36 | 28 | 24 | 19 | –
CC1=Nc2ccc(Br)cc2C(=S)C1(P(=O)(O)O)P(=O)(O)O | < 5 | 21 | 12 | 18 | 25 | 18 | 13 | < 10 | –
CCOP(=O)(OCC)C1(P(=O)(OCC)OCC)N=C(c2ccc(N(CC)CC)cc2)c2ccccc2C1=S | 24 | – | 65 | – | 44 | – | 34 | – | inhibition in vivo at 30 mg/kg (Rattus norvegicus [9]): 16%; inhibition in vivo at 20 mg/kg (Rattus norvegicus [10]): 20%; inhibition in vivo at 10 mg/kg (Rattus norvegicus [11]): < 5%; inhibition in vivo at 30 mg/kg (Rattus norvegicus [12]): 52%; inhibition in vivo at 20 mg/kg (Rattus norvegicus [13]): 56%; inhibition in vivo at 10 mg/kg (Rattus norvegicus [14]): 44%; inhibition in vivo at 60 mg/kg (Mus musculus [15]): 40%; inhibition in vivo at 25 mg/kg (Mus musculus [16]): 32%; inhibition in vivo at 60 mg/kg (Mus musculus [17]): 31%; inhibition in vivo at 25 mg/kg (Mus musculus [18]): 22%; Activity (Mus musculus [19]): Non-toxic; Activity (Mus musculus [20]): Non-toxic
CCN(CC)c1ccc(C2=NC(P(=O)(O)O)(P(=O)(O)O)C(=S)c3ccccc32)cc1 | < 5 | 18 | 10 | 24 | 30 | 26 | 23 | 16 | –
CCOP(=O)(OCC)C1(P(=O)(OCC)OCC)N=C(c2ccc(C)cc2)c2ccccc2C1=S | – | – | – | – | – | – | – | – | pIC50 (MCF7): 4.52; pIC50 (HeLa): 4.57; pIC50 (HepG2): 4.60; pIC50 (HCT-116): 4.74
O=P(O)(O)C(Cl)(Cl)P(=O)(O)O [CLODRONIC ACID] | 35 | – | 68 | – | 48 | – | 44 | – | inhibition in vivo at 30 mg/kg (Rattus norvegicus [9]): 34%; inhibition in vivo at 20 mg/kg (Rattus norvegicus [10]): 28%; inhibition in vivo at 10 mg/kg (Rattus norvegicus [11]): 23%; inhibition in vivo at 30 mg/kg (Rattus norvegicus [12]): 62%; inhibition in vivo at 20 mg/kg (Rattus norvegicus [13]): 70%; inhibition in vivo at 10 mg/kg (Rattus norvegicus [14]): 56%; inhibition in vivo at 60 mg/kg (Mus musculus [15]): 44%; inhibition in vivo at 25 mg/kg (Mus musculus [16]): 33%; inhibition in vivo at 60 mg/kg (Mus musculus [17]): 40%; inhibition in vivo at 25 mg/kg (Mus musculus [18]): 30%
COc1cccc2c1C(=O)c1c(O)c3c(c(O)c1C2=O)C[C@@](O)(C(=O)CO)C[C@@H]3O[C@H]1C[C@H](N)[C@H](O)[C@H](C)O1 [DOXORUBICIN] | – | – | – | – | – | – | – | – | pIC50 (HepG2): 5.24; pIC50 (HCT-116): 5.16
